From PubChem
TRPN1 ag = activates the zebrafish TRPN1 channel | HEK293 zebrafish TRPN1-YFP, Fluo-8 calcium fluorescence; 100% = response to 87 µM carbachol | activation, % at 3 µM | 220,000 tested, 0.18% active | AID 1424;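 active means activation above its plate's cutoff, the mean activation of test wells on that plate plus 3 SD, cut at about 19% in these data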;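 further: 0% = DMSO alone and 100% = 87 µM carbachol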
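Assay system: Zebrafish TRPN1-YFP in HEK293 cells | Incubation: Dye loading 1 h at 37 °C, then 30 min room temperature | Measured by: Kinetic Fluo-8 fluorescence, ex 470-495, em 515-575 nm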
TRPML3 agonist = activates the human TRPML3 channel. Q8TDD5. HEK293 TRPML3-YFP, Fluo-8 calcium fluorescence; 100% = the carbachol control signal. activation, % at 3 µM. 220,000 tested, 0.29% active. AID 1448;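 active means activation above its plate's cutoff, the mean activation of the plate's test wells plus 3 SD, cut at about 12% in these data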;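 further: 0% = DMSO only wells and 100% = carbachol wells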
Target sequence (Q8TDD5 whole entry, looked up): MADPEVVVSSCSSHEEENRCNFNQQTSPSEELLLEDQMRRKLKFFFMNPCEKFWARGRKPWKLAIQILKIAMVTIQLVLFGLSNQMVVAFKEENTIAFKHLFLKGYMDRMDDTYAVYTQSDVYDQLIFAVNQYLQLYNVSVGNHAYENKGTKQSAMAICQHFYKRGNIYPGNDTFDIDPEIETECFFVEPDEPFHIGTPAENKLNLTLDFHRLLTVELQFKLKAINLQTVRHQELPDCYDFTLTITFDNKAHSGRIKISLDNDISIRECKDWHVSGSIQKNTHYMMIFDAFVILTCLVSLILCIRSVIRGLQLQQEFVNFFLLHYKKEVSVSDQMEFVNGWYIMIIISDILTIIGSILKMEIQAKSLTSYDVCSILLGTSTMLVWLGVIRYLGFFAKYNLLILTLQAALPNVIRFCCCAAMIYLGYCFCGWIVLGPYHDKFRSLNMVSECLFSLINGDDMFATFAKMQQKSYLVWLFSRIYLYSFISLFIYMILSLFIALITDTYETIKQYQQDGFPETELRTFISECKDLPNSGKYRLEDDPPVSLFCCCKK
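Material: HEK293 cells stably carrying human TRPML3-YFP; compound dosing: single dose, 3 µM final nominal compound, 0.3% DMSO final; incubation: 1-h 37 °C dye load, 5-s basal, 120-s post-compound reads; technique: Fluo-8 intracellular calcium fluorescence, excitation 470-495 nm, emission 515-575 nm; read-out basis: percent activation from peak-to-basal fluorescence ratio, scaled between DMSO and carbachol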
CRFR2-BP ag = agonists of human CRF-binding protein/CRF-R2 receptor complex | HEK293 CRF-R2/CRF-BP, calcium dye fluorescence (FLIPR); percent of saturating CRF peptide response | activation, % at 13.2 µM | 350,000 tested, 0.46% active | AID 588473;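 active means activation of at least 50%, plus an integration ratio under a set limit after plate pattern correction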;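 further: plate controls were neutral control wells without compound for no effect and CRF at EC100 for full effect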
IMP-1 inh-1 = inhibitors of Pseudomonas aeruginosa IMP-1 metallo-beta-lactamase | purified IMP-1, nitrocefin hydrolysis, epi-absorbance fluorescence | inhibition, % at 5.6 µM | 290,000 tested, 0.45% active;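 active means inhibition above the mean plus 3 SD of all compounds in the same screening run, cut at about 4.5% in these data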;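 further: 0% = IMP-1 with DMSO and 100% = DMSO wells lacking enzyme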
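System: purified recombinant IMP-1 beta-lactamase. Medium: Zinc- and detergent-supplemented HEPES buffer, pH 7.1. Compound: one 5.6 µM dose […]. Schedule: 15 min preincubation plus 25 min reaction at 25 °C. Technique: Epi-absorbance fluorescence, 480 nm excitation, 530 nm emission.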
CRFR2-BP antag = antagonists of CRF-binding protein/CRF-R2 receptor complex | AID 588475 | HEK293 CRF-R2/CRF-BP, CRF-induced calcium fluorescence | 350,000 tested, 0.59% active | inhibition, % at 11.8 µM;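 active means inhibition of the ligand-induced calcium signal above about 50% at the single tested concentration, limit read from the data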
VIM-2 inhibitor = blocks Pseudomonas aeruginosa VIM-2 metallo-beta-lactamase; purified VIM-2, nitrocefin hydrolysis, epi-absorbance fluorescence; inhibition, % at 5.6 µM; 290,000 tested, 0.89% active;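 active means inhibition above the mean of all tested compounds plus 3 SD, cutoff set per screening run, cut at about 7.5% in these data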;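 further: red hydrolysis product quenches plate fluorescence so inhibitors raise well fluorescence; 0% = enzyme with DMSO and 100% = DMSO without enzyme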
IMP-1 inh-2 = selectivity counter-screen for VIM-2 inhibitors: IMP-1 metallo-beta-lactamase inhibitors; 1,300 tested, under 10 active; inhibition, % at 5.6 µM; purified IMP-1, nitrocefin hydrolysis, epi-absorbance fluorescence; shares compounds with VIM-2 inhibitor; call rule not given here;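 further: 0% = enzyme with vehicle and 100% = vehicle without enzyme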
VIM-2 FRET inh = counter-screen for VIM-2 inhibitors: epi-absorbance artifacts via FRET; shares compounds with VIM-2 inhibitor; purified VIM-2, CCF2 FRET substrate hydrolysis; inhibition, % at 5.6 µM; 1,300 tested, 23% active; AID 1857;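 active means inhibition above the mean of all tested compounds plus 3 SD, cut at about 19% in these data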;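 further: 0% = VIM-2 plus DMSO and 100% = no enzyme wells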
TEM-1 counter = blocks E. coli TEM-1 beta-lactamase in VIM-2 selectivity screen | shares compounds with VIM-2 inhibitor | Purified TEM-1, nitrocefin hydrolysis, epi-absorbance fluorescence | inhibition, % at 5.6 µM | 1,300 tested, 3% active | AID 1866;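 active means inhibition above that campaign's mean inhibition plus 3 SD, cut at about 0.46% in these data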;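 further: 0% = TEM-1 with DMSO and 100% = TEM-1 with 100 µM potassium clavulanate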
VIM-2 inh conf = confirmation of P. aeruginosa VIM-2 metallo-beta-lactamase inhibitors. shares compounds with VIM-2 inhibitor. purified VIM-2, nitrocefin hydrolysis, epi-absorbance. inhibition, % at 5.6 µM. 1,300 tested, 96% active. AID 2187;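 active means inhibition of the VIM-2 beta-lactamase enzyme above about 11% from the earlier first-round screen, limit read from the data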;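 further: 0% = VIM-2 with DMSO and 100% = buffer wells without enzyme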
* hit, by the source's call; · = no result given. An excerpt weighted towards active compounds, which were near 2.1% of everything screened.

SMILES	TRPN1 ag	TRPML3 agonist	CRFR2-BP ag	IMP-1 inh-1	CRFR2-BP antag	VIM-2 inhibitor	IMP-1 inh-2	VIM-2 FRET inh	TEM-1 counter	VIM-2 inh conf
O=C(CSc1nc(-c2ccco2)cc(C(F)(F)F)n1)N1CCSCC1	0	1	-1	-2	-1	1	·	·	·	·
COc1ccc(C(=O)NNC(=S)NC(=O)c2cccnc2)cc1	0	-1	-1	-1	-2	-3	·	·	·	·
Cc1ccc(C(=O)NCC(=O)OC(C)C(=O)NC2CCCCC2C)cc1C (stereo not drawn)	·	·	0	·	0	·	·	·	·	·
COc1ccccc1OCCNC(=O)C1CC(=O)N(Cc2ccc(C)cc2)C1 (stereo not drawn)	·	·	1	·	10	·	·	·	·	·
CC1CCCN(CCCNC(=O)c2cc3c(Cl)nc4ccccc4c3s2)C1 (stereo not drawn)	0	2	0	-2	-7	19*	-3	1	-5	31*
c1ccc(-c2nc(NCCCn3ccnc3)c3ccccc3n2)cc1	0	1	-2	-3	-39	22*	-2	-16	-1	36*
COc1cccc(/C=C2\Sc3ccc(C(=O)NCc4cccnc4)cc3N(C)C2=O)c1	1	0	-1	-1	1	0	·	·	·	·
Cc1cc(NCCCN2CCOCC2)n2c(nc3ccccc32)c1C#N	0	1	3	-1	3	40*	-2	-9	-5	57*
c1ccc2[nH]c(CN3CCN(c4ncnc5c4oc4ccccc45)CC3)nc2c1	2	0	-2	0	13	15*	-2	-14	-8	27*
CN(C)CCNS(=O)(=O)c1ccc(N2CCN(c3ccc(F)cc3)CC2)c([N+](=O)[O-])c1	4	2	8	-3	-34	15*	-3	34*	-8	24*
C=Cc1ccc(Cn2c(=O)n(CCCOC)c(=O)c3sccc32)cc1	·	·	-1	-3	15	-2	·	·	·	·
O=C(c1ccc(=O)[nH]c1)N1CCN(S(=O)(=O)c2ccccc2)CC1	·	·	-2	-1	5	-1	·	·	·	·
COc1ccc(/C=C(\NC(=O)c2ccc(C)cc2)C(=O)NCCCN2CCOCC2)cc1OC	·	·	-1	-2	-6	-1	·	·	·	·
O=C1C(=O)N(O)C2CCCCC2N1O (stereo not drawn)	-3	1	-1	-3	2	13*	-4	47*	-7	24*
Cc1nc2ccccc2c2oc(C(=O)NCCCN3CCCC(C)C3)cc12 (stereo not drawn)	·	·	1	-2	-5	18*	-3	2	-6	29*
Cc1cccc(CSc2ccc3nnc(-c4ccccn4)n3n2)c1	-1	-1	0	-5	1	3	·	·	·	·
COc1ccc(OC)c(C2/C(=C(/O)c3ccc(C)cc3)C(=O)C(=O)N2Cc2ccco2)c1 (stereo not drawn)	0	1	2	-2	5	21*	-3	56*	-6	45*
N=C(N)c1ccc(N=Nc2c(O)ccc3c2[nH]c2ccccc23)cc1	·	·	-8	·	-10	·	·	·	·	·
O=C(CSc1nnc(NC(=O)c2ccccc2F)s1)NCC1CCCO1 (stereo not drawn)	·	·	-3	-2	26	15*	-3	28*	-7	17*
Cc1nn(CC(=O)N(CC(C)C)C2CCS(=O)(=O)C2)c(C)c1[N+](=O)[O-] (stereo not drawn)	·	·	-1	·	-7	·	·	·	·	·
CNS(=O)(=O)c1cc(N(C)S(=O)(=O)c2ccc(C)cc2)c(C)cc1C	0	2	-1	-3	-16	-3	·	·	·	·
COc1ccc(Nc2nc(N3CCCC3)nc3ccccc23)c(OC)c1	0	0	1	-1	7	31*	-2	1	-6	43*
Cc1cc(=S)c2ccccc2[nH]1	0	-1	-2	-2	-1	60*	-3	2	-6	57*
